According to PubChem BioAssay AID651608 (The Scripps Research Institute Molecular Screening Center, 2012):
The list shows a part of the results. Unmarked numbers belong to inactive results. The source made the active and inactive calls.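 The calls were made as follows: active = average inhibition over triplicates above the hit cutoff set in the earlier primary screen (cut at about 25% in these data); inactive = the rest.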

Target: ADP-ribosylation factor GTPase-activating protein 1 (Rattus norvegicus) (UniProt Q62848)
Sequence (Q62848 whole entry, looked up): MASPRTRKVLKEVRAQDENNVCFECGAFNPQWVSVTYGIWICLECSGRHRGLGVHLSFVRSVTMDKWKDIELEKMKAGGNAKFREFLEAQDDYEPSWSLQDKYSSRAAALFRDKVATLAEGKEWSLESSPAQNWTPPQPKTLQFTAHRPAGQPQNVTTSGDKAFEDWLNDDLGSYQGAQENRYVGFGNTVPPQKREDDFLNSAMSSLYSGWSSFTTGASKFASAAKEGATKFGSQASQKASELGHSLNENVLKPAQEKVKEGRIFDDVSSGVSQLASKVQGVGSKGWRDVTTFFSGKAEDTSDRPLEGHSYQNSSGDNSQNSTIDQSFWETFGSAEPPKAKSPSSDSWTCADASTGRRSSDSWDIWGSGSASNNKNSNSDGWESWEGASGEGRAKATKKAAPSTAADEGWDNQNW
Experiment: ARFGAP1 inhibitor hit confirmation, biochemical, fluorescence polarization, triplicate (AID 651608);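 also: 0% = Arfgap1 plus ARF1-GTP with DMSO and 100% = wells lacking Arfgap1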
Conditions: ARFGAP1-stimulated ARF1 GTP hydrolysis, GDP tracer FP; at 16.5 µM; active compounds read high
Summary of the method: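 Assay system – purified rat Arfgap1 GAP domain with human ARF1 · Medium – HEPES buffer, pH 7.5 · Doses – 16.5 µM, one dose · Timing – 20 min pre-incubation, 120 min reaction at 25 °C, 60 min detection · Technique – fluorescence polarization of Alexa 633 GDP tracer displaced from anti-GDP antibody · Measure – percent inhibition · Repeats – three replicates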

Which inhibition does the source give for `CCn1c(SCc2cc(=O)n3ccsc3n2)nc2ccccc21` here?
The inhibition was -5.82%.

`COc1ccc(CNC(=O)C(Cc2ccccc2)n2cccc2)cc1` (configuration not stated) was tested. Which inhibition did it give?
Its inhibition is 2%.

Which inhibition does the source give for `OC(COc1cccc(OCC(O)CN2CCCC2)c1)CN1CCCC1` (configuration not stated) here?
The inhibition was 1.32%.

Which inhibition does the source give for `Cc1ccc(-n2ncc3c2ncn2nc(-c4ccco4)nc32)c(C)c1` here?
Its inhibition is 3.31%.

How did the inhibition turn out when `CCOC(=O)c1ccc(Nc2cc3ccccc3c(=O)[nH]2)cc1` was run?
Its inhibition is 9.83%.

Which inhibition does the source give for `COc1ccc(C(CNC(=O)c2cccc(S(=O)(=O)Nc3ccccc3Cl)c2)N2CCOCC2)cc1` (configuration not stated) here?
Its inhibition is 4.17%.

Which inhibition does the source give for `CC1CCc2[nH]c3ccc(C(=O)N(C)CC(=O)Nc4cccc(F)c4)cc3c2C1` (configuration not stated) here?
The inhibition was 1.73%.

For `O=C(NC1CCCCC1)c1ccc(CNc2c(N3CCOCC3)c(=O)c2=O)cc1`, which inhibition is on record?
The inhibition was -1.66%.

For `Cc1ccc2nc(N3C(=O)C(O)=C(C(=O)c4ccco4)C3c3cccc(O)c3)sc2c1` (configuration not stated), which inhibition is on record?
Its inhibition is 18.3%.

Which inhibition does the source give for `Cc1cc(C)cc(NC(=O)C2CCCN(S(=O)(=O)c3ccc4[nH]c(=O)ccc4c3)C2)c1` (configuration not stated) here?
Its inhibition is 0.48%.

How did the inhibition turn out when `CCOC(=O)C1CCN(C(c2cc3cc(C)cc(C)c3[nH]c2=O)c2nnnn2C2CCCCC2)CC1` (configuration not stated) was run?
The inhibition was 0.48%.

For `Nc1ccc(S(=O)(=O)Nc2nccc(/C=C/c3ccc(Br)s3)n2)cc1`, which inhibition is on record?
Its inhibition is -3.16%.

Which inhibition does the source give for `COc1cccc(CNc2nc(C(F)(F)F)nc3ccccc23)c1` here?
Its inhibition is 8.01%.

With `COc1ccccc1OCC(=O)OCn1c(SC)nnc(C)c1=O` as the compound, how does the inhibition read?
Its inhibition is 0.34%.

`Cc1ccc(NC(=O)c2ccc(Oc3ncccn3)cc2)cc1` was tested. Which inhibition did it give?
Its inhibition is 1.89%.

For `O=C(O)CCn1cc(/C=C/C(=O)c2ccc(Cl)cc2)c(-c2cccc(Br)c2)n1`, which inhibition is on record?
The inhibition was -2.84%.

`C#C[C@]1(O)CC[C@H]2[C@@H]3CCC4=CC(=O)CC[C@@H]4[C@H]3CC[C@@]21CC` was tested. Which inhibition did it give?
Its inhibition is 4.82%.

For `Cc1ccc2nc(SCC(=O)N3CC(C)OC(C)C3)nc(=O)n2c1` (configuration not stated), which inhibition is on record?
Its inhibition is 90.3% (active).

How did the inhibition turn out when `CN(C)CCNC(=O)c1ccc(-c2cn3c(-c4ccc(Oc5ccccc5)cc4)cnc3cn2)cc1` was run?
Its inhibition is 48.8% (active).

`COc1ccc(/C=C2\SC(=S)N(CCCC(=O)NC3CCCC3)C2=O)cc1OC` was tested. Which inhibition did it give?
Its inhibition is -4.01%.

`COc1ccc(-c2csc(Nc3ccc(O)cc3)n2)cc1` was tested. Which inhibition did it give?
The inhibition was 4.53%.

For `COCCNc1cc(-c2ccccc2)nc2cc(-c3cccc(F)c3)nn12`, which inhibition is on record?
Its inhibition is 10.8%.

Which inhibition does the source give for `COc1ccc(-n2nc3c(N4CCC(C(=O)NCc5ccccc5)CC4)nnc(C)c3c2C)cc1` here?
The inhibition was 44% (active).

How did the inhibition turn out when `CCNS(=O)(=O)c1ccc(NC(=O)Nc2cccc(C(F)(F)F)c2)cc1` was run?
Its inhibition is 18.2%.

Which inhibition does the source give for `COc1ccc(NC(=O)c2cn(-c3ccccc3)nc2SC)cc1` here?
The inhibition was 18.4%.

With `O=C(O)CSCc1ccc(C(=O)O)o1` as the compound, how does the inhibition read?
The inhibition was 5.16%.

Which inhibition does the source give for `CC(C)CCSc1ncnc2c1oc1nc3c(cc12)COC(C)(C)C3` here?
Its inhibition is 1.56%.

`O=C(CCc1ccccc1)Nc1ncc([N+](=O)[O-])s1` was tested. Which inhibition did it give?
Its inhibition is -7.17%.

For `COC(=O)c1cc2c(c3c4ccccc4n(S(=O)(=O)c4cccc(C)c4)c13)C(=O)N(Cc1ccccc1)C2`, which inhibition is on record?
The inhibition was -0.32%.

With `CCO[C@@H]1OC(C(N)=O)=C[C@H](c2ccc(Br)cc2)[C@H]1CCCO` as the compound, how does the inhibition read?
The inhibition was 0.74%.

Which inhibition does the source give for `COc1ccc(Cl)cc1NC(=O)Cn1nc(-c2ccc(C)cc2)n(C)c1=S` here?
The inhibition was 1.54%.

How did the inhibition turn out when `O=C(Nc1cccc(-c2nc3ccccc3[nH]2)c1)c1ccc(C(=O)Nc2cccc(-c3nc4ccccc4[nH]3)c2)cc1` was run?
The inhibition was 60.7% (active).

`COc1ccc(C(N)c2csc(NC(=O)Nc3cccc(C(F)(F)F)c3)n2)cc1` (configuration not stated) was tested. Which inhibition did it give?
The inhibition was 19.2%.

With `O=C(/C=C/c1cn(-c2ccccc2)nc1-c1ccc2c(c1)OCCO2)NCCCN1CCOCC1` as the compound, how does the inhibition read?
The inhibition was 13%.

For `Cn1c(=O)[nH]c(=O)c2c1nc(N1CCN(CCO)CC1)n2CCSc1nc2ccccc2s1`, which inhibition is on record?
Its inhibition is -2.06%.

For `CCN(CC)c1ccc(NC(=O)CN2CCN(c3ccccn3)CC2)cc1`, which inhibition is on record?
The inhibition was -5.51%.

With `c1ccc(-c2cc(-c3nnc4sc(-c5ccccn5)nn34)[nH]n2)cc1` as the compound, how does the inhibition read?
The inhibition was 36.3% (active).
